According to ChEMBL document CHEMBL2062386, “Discovery of LFF571: an investigational agent for Clostridium difficile infection” (J Med Chem, 2012):
Values after ≈ are worked out from the molar mass of the structure shown. Active and inactive are the calls of the source. No cut-off for these calls is given here.

What was measured:
Enterococcus faecium = experiment: Antibacterial activity against Enterococcus faecium 7130724 by broth microdilution method; format: functional
Enterococcus faecalis [1] = experiment: Antibacterial activity against Enterococcus faecalis ATCC 29212 by broth microdilution method; format: functional
Outline: (§1)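 Broth microdilution MICs were run per CLSI M07-A8 (2009). The strain panel included C. difficile ATCC 43255, E. faecalis ATCC 29212 and S. pyogenes ATCC BAA-595.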

Staphylococcus aureus [2] = experiment: Antibacterial activity against Staphylococcus aureus A4.018 by broth microdilution method; format: functional
Streptococcus pyogenes = experiment: Antibacterial activity against Streptococcus pyogenes ATCC BAA-595 by broth microdilution method; format: functional; outline: as §1
[3] = Antibacterial activity against Clostridium difficile ATCC 43255 by broth microdilution method; format: functional; details: Clostridioides difficile; outline: as §1
Escherichia coli [4] = experiment: Inhibition of protein synthesis in Escherichia coli S30 extract at 2 uM after 75 mins by luciferase based luminescence assay relative to GE2270A; format: functional
[5] = Binding affinity to Escherichia coli GDPNP-labelled EF-Tu by surface plasmon resonance analysis
Staphylococcus aureus [6] = experiment: Antibacterial activity against Staphylococcus aureus ATCC 49951 infected in CD1 mouse assessed as mouse survival up to 5 days; format: functional; details: ATCC 49951, 120 h
Outline: (§2)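 Female CD1 mice (21–25 g) were infected ip with 1 × 10^8 CFU/mouse, 10–100× the minimal lethal dose. E. faecalis NB04025 was given in 50% rat fecal extract and S. aureus ATCC 49951 in 0.9% NaCl. Compound was given by iv tail-vein bolus at 1 and 5 h post-inoculation, at several dose levels (6 mice/group). ED50 with 95% CI was derived by probit analysis of day-5 survival.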

Enterococcus faecalis [7] = experiment: Antibacterial activity against Enterococcus faecalis NB04025 infected in CD1 mouse assessed as mouse survival up to 5 days; format: functional; details: NB04025, 120 h; outline: as §2
[8] = Oral bioavailability in Sprague-Dawley rat; format: ADME, organism-based; details: in vivo
Outline: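 Male Sprague–Dawley rats (220–270 g, N = 2 or 3) were used, including iv dosing. Rats were fasted overnight and for 8 h post-dose. Plasma (K2-EDTA) was protein-precipitated with acetonitrile containing glyburide internal standard and analysed by LC–MS/MS (C18, formic acid water/acetonitrile gradient).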

[9] = Antibacterial activity against Clostridium difficile ATCC 43255 infected in golden syrian hamster assessed as survival rate at 0.2 mg/kg, po qd administered days 1 to 5 measured on days 6 to 21; format: functional; details: Clostridioides difficile
Outline: (§3)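 Golden Syrian hamsters got clindamycin 10 mg/kg sc on day −1. On day 0 they were gavaged with ~7.5 × 10^6 CFU C. difficile ATCC 43255 (0.75 mL). From 24 h post-infection they were dosed orally once daily for up to 5 days (8/dose), in a NaOH/PEG-400/2.5% Cremophor EL solution diluted in pH 7.4 PBS. Vehicle controls were included, and animals were observed twice daily through day 21.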

[10] = Antibacterial activity against Clostridium difficile ATCC 43255 infected in golden syrian hamster assessed as survival rate at 2 mg/kg, po qd administered days 1 to 5 measured on days 6 to 21; format: functional; details: Clostridioides difficile; outline: as §3
[11] = Antibacterial activity against Clostridium difficile ATCC 43255 infected in golden syrian hamster assessed as survival rate at 20 mg/kg, po qd administered days 1 to 5 measured on days 6 to 21; format: functional; details: Clostridioides difficile; outline: as §3
[12] = Drug level in Clostridium difficile infected golden syrian hamster cecum at 20 mg/kg, po qd administered for 5 days measured at 1 hr post dose; format: ADME, organism-based, Mesocricetus auratus, Caecum; parameters: dose 20 mg/kg, route oral; details: read-out: Drug uptake
Outline: (§4)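 C. difficile-infected hamsters received 20 mg/kg orally (0.6 mL at 3.3 mg/mL) once daily for 5 days. At 1 and 3 h after the fifth dose, 3 animals per time point were sampled: plasma (K2-EDTA, cardiac puncture) and cecal contents. Cecal contents were homogenized in PBS/25% acetonitrile (final 1:25 dilution). Samples were protein-precipitated with acetonitrile containing glyburide internal standard.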

[13] = Drug level in Clostridium difficile infected golden syrian hamster cecum at 20 mg/kg, po qd administered for 5 days measured at 3 hrs post dose; format: ADME, organism-based, Mesocricetus auratus, Caecum; parameters: dose 20 mg/kg, route oral; details: read-out: Drug uptake; outline: as §4
[14] = Plasma concentration in Clostridium difficile infected golden syrian hamster at 20 mg/kg, po qd administered for 5 days measured at 1 hr post dose; format: ADME, organism-based, Mesocricetus auratus; parameters: dose 20 mg/kg, route oral; outline: as §4
[15] = Plasma concentration in Clostridium difficile infected golden syrian hamster at 20 mg/kg, po qd administered for 5 days measured at 3 hrs post dose; format: ADME, organism-based, Mesocricetus auratus; parameters: dose 20 mg/kg, route oral; outline: as §4
[16] = tested on: Clostridium difficile ATCC 43255; experiment: Antibacterial activity against Clostridium difficile ATCC 43255 infected in golden syrian hamster assessed as decrease in toxin level in cecum after 21 days by ELISA; format: functional; details: Caecum
Outline: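 In the clindamycin-pretreated, C. difficile-infected hamster model, oral compound was given once daily on days 1–5. Surviving animals were euthanized at study end (day 21). Cecal homogenates were assayed for C. difficile toxins A and B by Tox A/B II ELISA per kit directions.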

Escherichia coli [17] = experiment: Inhibition of protein synthesis in Escherichia coli S30 extract after 75 mins by luciferase based luminescence assay relative to GE2270A; format: functional, organism-based
[18] = tested on: Clostridium difficile ATCC 43255; experiment: Antibacterial activity against Clostridium difficile ATCC 43255 infected in po dosed golden syrian hamster assessed as survival rate administered qd for days 1 to 5 measured on after 6 to 21 days; format: functional, organism-based; outline: as §3

Row | Structure (SMILES) | MIC (Enterococcus faecium) [µg/mL] | MIC (Enterococcus faecalis [1]) [µg/mL] | MIC (Staphylococcus aureus [2]) [µg/mL] | MIC (Streptococcus pyogenes) [µg/mL] | MIC [3] [µg/mL] | inhibition at 2 µM (Escherichia coli [4]) [%] | Kd [5] [nM] | ED50 (Staphylococcus aureus [6]) [mg/kg] | ED50 (Enterococcus faecalis [7]) [mg/kg] | survival at 0.2 mg/kg [9] [%] | survival at 2 mg/kg [10] [%] | survival at 20 mg/kg [11] [%] | concentration at 1 h [12] [µM] | concentration at 3 h [13] [µM] | Activity [16] | further results
1 | CNC(=O)C[C@@H]1NC(=O)c2csc(n2)-c2ccc(-c3nc(N(CCCCC(=O)O)C(=O)O[C@H]4CC[C@H](C(=O)O)CC4)cs3)nc2-c2csc(n2)-c2csc(n2)[C@H]([C@@H](O)c2ccccc2)NC(=O)CNC(=O)c2nc(sc2COC)[C@H](C(C)C)NC(=O)c2nc1sc2C [LFF-571] | < 0.06 | < 0.06 | 0.125 (≈ 0.0915 µM) | 1 (≈ 0.732 µM) | 0.03 (≈ 0.022 µM) | 67 | 6 | 6.9 | 2.2 | 0 | 100 | 100 | 61 | 208 | Active | bioavailability [8]: < 0.1%; concentration at 1 h ([14]; golden Syrian, plasma): 0.0448 µM; concentration at 3 h ([15]; golden Syrian, plasma): 0.0052 µM
2 | CNC(=O)C[C@@H]1NC(=O)c2csc(n2)-c2ccc(-c3nc(C4=N[C@H](C(=O)N5CCC[C@H]5C(N)=O)CO4)cs3)nc2-c2csc(n2)-c2csc(n2)[C@H]([C@@H](O)c2ccccc2)NC(=O)CNC(=O)c2nc(sc2COC)[C@H](C(C)C)NC(=O)c2nc1sc2C | 0.25 (≈ 0.194 µM) | 0.5 (≈ 0.387 µM) | 0.25 (≈ 0.194 µM) | 1 (≈ 0.775 µM) | 0.015 (≈ 0.0116 µM) | 30 | 3 | – | – | – | – | – | – | – | – | IC50 (Escherichia coli [17]): 2000 nM
3 | CNC(=O)C[C@@H]1NC(=O)c2csc(n2)-c2ccc(-c3nc(NC(=O)[C@H]4CC[C@H](C(=O)O)CC4)cs3)nc2-c2csc(n2)-c2csc(n2)[C@H]([C@@H](O)c2ccccc2)NC(=O)CNC(=O)c2nc(sc2COC)[C@H](C(C)C)NC(=O)c2nc1sc2C | 0.06 (≈ 0.048 µM) | 0.06 (≈ 0.048 µM) | 0.125 (≈ 0.1 µM) | 4 (≈ 3.2 µM) | 0.06 (≈ 0.048 µM) | 30 | 43 | 5.2 | 0.6 | 0 | 62.5 | 100 | 18 | 39 | Active | Survival [18]: Dose-dependent effect; Cp ([14]; in vivo, 1 h, BLD = below limit of detection): BLD; Cp ([15]; in vivo, 3 h, BLD = below limit of detection): BLD
